Here are results for one compound from publication PMC11734723 (Science Advances, 2025).

What is called IC50 is the concentration needed to halve the response being measured.

This assay concerns the target T1, TRPC5 (Homo sapiens, UniProt Q9UL62).
T1 sequence (Q9UL62 1-973): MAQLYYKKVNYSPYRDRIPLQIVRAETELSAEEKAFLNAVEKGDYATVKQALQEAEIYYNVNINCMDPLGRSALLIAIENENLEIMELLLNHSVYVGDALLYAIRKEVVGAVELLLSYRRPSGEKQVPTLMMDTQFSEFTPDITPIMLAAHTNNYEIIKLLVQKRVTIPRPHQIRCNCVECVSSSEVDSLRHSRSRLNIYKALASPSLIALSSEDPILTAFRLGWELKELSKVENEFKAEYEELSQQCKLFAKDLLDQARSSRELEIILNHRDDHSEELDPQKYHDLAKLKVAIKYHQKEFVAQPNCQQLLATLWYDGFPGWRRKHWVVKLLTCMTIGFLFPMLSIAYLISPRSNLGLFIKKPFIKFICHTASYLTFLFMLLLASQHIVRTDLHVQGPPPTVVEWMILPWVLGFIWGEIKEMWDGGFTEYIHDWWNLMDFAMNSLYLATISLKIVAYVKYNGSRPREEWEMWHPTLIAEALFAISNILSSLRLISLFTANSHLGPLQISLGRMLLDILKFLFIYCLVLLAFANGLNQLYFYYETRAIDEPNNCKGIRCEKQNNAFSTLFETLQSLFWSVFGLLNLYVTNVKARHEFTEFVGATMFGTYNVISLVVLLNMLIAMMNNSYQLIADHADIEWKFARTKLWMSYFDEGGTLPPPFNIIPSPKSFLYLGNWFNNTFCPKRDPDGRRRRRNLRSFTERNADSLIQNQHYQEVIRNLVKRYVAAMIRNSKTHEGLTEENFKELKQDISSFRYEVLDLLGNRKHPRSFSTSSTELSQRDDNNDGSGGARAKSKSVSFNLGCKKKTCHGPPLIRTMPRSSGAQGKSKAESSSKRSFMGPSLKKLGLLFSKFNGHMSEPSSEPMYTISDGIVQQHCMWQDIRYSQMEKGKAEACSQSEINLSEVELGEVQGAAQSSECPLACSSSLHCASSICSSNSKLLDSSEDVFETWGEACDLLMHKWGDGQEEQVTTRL
Description: Carbachol-induced Sr2+ entry in TRPC5-overexpressing HEK293 cells. To be noted: read-out: IC50 of Cch-induced Sr2+ entry; Cch 100 nM, Sr2+ 3 mM. It is filed as cell-based. The essentials: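 HEK293 cells were electroporated with GFP-tagged TRPC4, TRPC5 or TRPC7, plated after 24 h and cultured 48 h under selection; only high-GFP cells were analysed. Coverslip cells were loaded with Fura2 (2 µM) and treated with carbachol (100 nM) plus test compound (0 to 100 µM). Entry was measured after adding Sr²⁺ (3 mM), read as the 340/380 ratio; n = 3 to 5.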

As to `CCC(=O)N(C)c1ccc(Cl)c(Cl)c1` [ELP-004], the IC50 was 11.5 nM.
